Sampled rows, rich in hits. Any-hit rate of the full collection: about 2.8%.
CAL PDZ FP-1 = blocks peptide binding to human CAL PDZ domain | Q9HD26 | purified CAL PDZ, TMR-peptide fluorescence polarization, 1 h | inhibition, % at 20 µM | 330,000 compounds, 0.02% hits | AID 504414;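 active = highest replicate inhibition of at least 40%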;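 note: plate controls were DMSO neutral control wells for no effect and unlabeled competitor peptide control wells for full effect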
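Material: tagged CAL PDZ protein CerCALP, purified; buffer or medium: sodium phosphate/NaCl buffer pH 7.4 with TCEP, IgG, Thesit; also added: fluorescent TMR peptide probe; schedule: 1 h incubation at room temperature before polarization reading; technique: fluorescence polarization from S- and P-plane intensities, G-factor corrected; control set: unlabelled peptide and DMSO controls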
SR-BI DiI inh = inhibitors of mouse SR-BI mediated HDL lipid uptake; Q61009; ldlA[mSR-BI] CHO cells, DiI-HDL uptake fluorescence, 3 h; inhibition, % at 12.5 µM; 320,000 compounds, 0.96% hits;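 active = mean replicate inhibition of at least 70% and a set share of replicates each scoring 70 or more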;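 note: 0% = median of neutral control wells and 100% = median of positive control wells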
Target sequence (Q61009 whole entry, looked up): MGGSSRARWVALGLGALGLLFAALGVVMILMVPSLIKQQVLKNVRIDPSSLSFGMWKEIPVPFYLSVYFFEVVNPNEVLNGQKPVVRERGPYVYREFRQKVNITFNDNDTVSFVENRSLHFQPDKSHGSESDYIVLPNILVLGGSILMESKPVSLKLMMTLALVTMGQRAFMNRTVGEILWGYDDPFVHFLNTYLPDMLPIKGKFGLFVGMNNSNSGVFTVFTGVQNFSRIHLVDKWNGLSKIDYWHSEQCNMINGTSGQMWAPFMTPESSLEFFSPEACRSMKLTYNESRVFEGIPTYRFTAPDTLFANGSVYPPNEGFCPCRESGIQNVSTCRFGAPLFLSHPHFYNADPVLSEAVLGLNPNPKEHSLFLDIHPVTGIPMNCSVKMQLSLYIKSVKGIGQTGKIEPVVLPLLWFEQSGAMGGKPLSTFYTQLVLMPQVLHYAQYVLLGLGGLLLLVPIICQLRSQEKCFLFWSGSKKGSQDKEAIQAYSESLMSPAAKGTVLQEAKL
dFosB act = activators of mouse delta FosB homodimer; 340,000 compounds, 0.99% hits; activation, % at 25 µM; purified delta FosB, TAMRA-CDK5 oligo fluorescence polarization; percent of positive-control signal above neutral wells; AID 493131;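 active = mean activation above about 17%, with every replicate also reaching it, limit read from the data, passing the limit was not always enough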
CAL PDZ FP-2 = CAL PDZ (human) peptide binding inhibition | Q9HD26 | purified CAL PDZ, TMR-peptide fluorescence polarization, 1 h | inhibition, % at 24.9 µM | 300,000 compounds, 0.92% hits;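 active = mean inhibition of at least 30% with at least half of replicates also reaching 30%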;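 note: 0% = DMSO neutral control and 100% = excess unlabeled competitor peptide PRC23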
SR-BI uptake up = activators of SR-BI mediated HDL lipid uptake; CHO ldlA[mSR-BI] cells, DiI-HDL uptake fluorescence, 3 h; 100 = double the neutral-control signal; 320,000 compounds, 0.096% hits; activation, % at 12.5 µM;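 active = mean replicate activation of at least 60% and every replicate at or above 60%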;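 note: 0% = median plate neutral-control signal and 100% = twice that signal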
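Material – SR-BI-overexpressing, LDLR-lacking CHO cells · Medium – BSA-supplemented, HEPES-buffered Ham's F12, pH 7.4 · Doses – single concentration · Times – compound with DiI-HDL co-incubation, 3 h at 37 °C · Measured by – bottom-read fluorescence, 550/595 nm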
Active calls of the source: *.

How did COc1ccc(N(CC(=O)NCCc2ccc(OC)c(OC)c2)S(=O)(=O)c2c(C)noc2C)cc1 do in these assays?
CAL PDZ FP-1: 0; SR-BI DiI inh: 3; dFosB act: -4; CAL PDZ FP-2: 73*; SR-BI uptake up: -3

What do the screens show for `Cc1ccc(NC(=S)NC(=O)C2CC2)cc1Cl`?
CAL PDZ FP-1: -4; SR-BI DiI inh: 10; dFosB act: -11; CAL PDZ FP-2: 52*; SR-BI uptake up: -10

Results for Cc1c2cc[n+](CCN3CCCCC3)cc2c(C)c2c1[nH]c1ccc(O)cc12 ?
CAL PDZ FP-1: 11; SR-BI DiI inh: -15; dFosB act: 89*; CAL PDZ FP-2: -4; SR-BI uptake up: 15

How did O=C(NCc1cccnc1)C1CC2c3ccccc3C1c1ccccc12 (centres undefined) do in these assays?
CAL PDZ FP-1: -2; SR-BI DiI inh: -17; dFosB act: -4; CAL PDZ FP-2: -3; SR-BI uptake up: 17

How did COc1ccc(OCC(=O)Nc2cc(-c3nn(C)c(=O)c4ccccc34)ccc2OC)cc1 do in these assays?
CAL PDZ FP-1: -4; SR-BI DiI inh: 53; dFosB act: -14; CAL PDZ FP-2: 0; SR-BI uptake up: -53

What do the screens show for `Cc1[nH]n(-c2ccccc2)c(=O)c1C(=O)Nc1ccccc1`?
CAL PDZ FP-1: -4; SR-BI DiI inh: 7; dFosB act: 1; CAL PDZ FP-2: -1; SR-BI uptake up: -7

What do the screens show for `COCCNc1ccc(N2C(=O)CCCC2=O)cc1[N+](=O)[O-]`?
CAL PDZ FP-1: -3; dFosB act: -4; CAL PDZ FP-2: 7

Results for COc1cc(NC(=O)c2ccccc2F)ccc1NC(=O)c1ccccc1Cl ?
CAL PDZ FP-1: -2; SR-BI DiI inh: 93*; dFosB act: -11; CAL PDZ FP-2: 1; SR-BI uptake up: -93

How did COc1ccc(CN2CCn3ncc(C(=O)Nc4cc(C)cc(C)c4)c3C2=O)cc1 do in these assays?
CAL PDZ FP-1: -1; SR-BI DiI inh: 74*; dFosB act: -3; CAL PDZ FP-2: 5; SR-BI uptake up: -74

What do the screens show for `CCOc1ccc2cc(S(=O)(=O)N3CCCCC3)ccc2c1`?
CAL PDZ FP-1: 0; SR-BI DiI inh: -12; dFosB act: -7; CAL PDZ FP-2: 60*; SR-BI uptake up: 12

How did Cc1ccc(NC(=O)[C@H](NC(=O)[C@@H]2Cc3ccccc3CN2)c2ccccc2)cc1 do in these assays?
CAL PDZ FP-1: -3; SR-BI DiI inh: -2; dFosB act: 1; CAL PDZ FP-2: -2; SR-BI uptake up: 2

How did O=S(=O)(c1ccc(SCCOc2ccc(F)cc2)nc1)N1CCCC1 do in these assays?
CAL PDZ FP-1: 0; SR-BI DiI inh: 9; dFosB act: -4; CAL PDZ FP-2: -1; SR-BI uptake up: -9

What do the screens show for `O=C1NC(=O)c2cc(Br)cc3cccc1c23`?
SR-BI DiI inh: 0; dFosB act: -4; CAL PDZ FP-2: -5; SR-BI uptake up: 0

How did COc1cc(/C=N/NC(N)=S)cc(Br)c1OCc1ccccc1F do in these assays?
CAL PDZ FP-1: -1; SR-BI DiI inh: 50; dFosB act: 15; CAL PDZ FP-2: 124*; SR-BI uptake up: -50

How did COC(=O)c1cc(-c2ccccc2)sc1NC(=O)CN1C(=O)c2ccccc2C1=O do in these assays?
CAL PDZ FP-1: 0; SR-BI DiI inh: 14; dFosB act: -1; CAL PDZ FP-2: 123*; SR-BI uptake up: -14

What do the screens show for `Cn1cnnc1SCC(=O)Nc1ccc(OCc2ccccc2)cc1`?
CAL PDZ FP-1: -1; SR-BI DiI inh: 13; dFosB act: -3; CAL PDZ FP-2: 41*; SR-BI uptake up: -13

What do the screens show for `CCOC(=O)C1CCN(CCC(=O)Nc2ccc(C)cc2)CC1`?
CAL PDZ FP-1: -1; SR-BI DiI inh: -23; dFosB act: -7; CAL PDZ FP-2: 2; SR-BI uptake up: 23

How did COc1ccccc1NC(=O)Nc1cccc(NC(C)=O)c1 do in these assays?
CAL PDZ FP-1: -2; dFosB act: 0; CAL PDZ FP-2: 1

How did O=C(COC(=O)C(CO)NS(=O)(=O)c1ccc(Br)cc1)Nc1ccc2c(c1)OCCO2 (centres undefined) do in these assays?
CAL PDZ FP-1: 0; SR-BI DiI inh: -20; dFosB act: 0; CAL PDZ FP-2: 47*; SR-BI uptake up: 20

Results for COc1ccc(Nc2nc3ccccc3nc2NS(=O)(=O)c2cccs2)c(OC)c1 ?
CAL PDZ FP-1: 1; dFosB act: -6; CAL PDZ FP-2: -4

What do the screens show for `COc1ccc(COCC(O)CN2CCOCC2)cc1OC` (centres undefined)?
CAL PDZ FP-1: 1; SR-BI DiI inh: -19; dFosB act: -2; CAL PDZ FP-2: 0; SR-BI uptake up: 19

Results for CCOc1ccc(N/C(N)=N/c2nc(CSc3nnnn3-c3ccccc3)cc(=O)[nH]2)cc1 ?
CAL PDZ FP-1: -1; SR-BI DiI inh: -2; dFosB act: 0; CAL PDZ FP-2: 0; SR-BI uptake up: 2

Results for CN(C)c1ccc(C(=O)Nc2nc3c(s2)CCCC3)cc1 ?
CAL PDZ FP-1: 0; SR-BI DiI inh: 84*; dFosB act: -12; SR-BI uptake up: -84

What do the screens show for `CCN(CC)CC(=O)NCC1(c2ccccc2)CCOCC1`?
CAL PDZ FP-1: -2; SR-BI DiI inh: -6; dFosB act: -2; CAL PDZ FP-2: 70*; SR-BI uptake up: 6

What do the screens show for `CCN(CC)S(=O)(=O)c1cccc(NC(=O)/C=C/c2ccc([N+](=O)[O-])cc2)c1`?
CAL PDZ FP-1: 2; SR-BI DiI inh: 76*; dFosB act: -3; CAL PDZ FP-2: -1; SR-BI uptake up: -76

What do the screens show for `Cc1ccc(CNS(=O)(=O)c2ccc3c(c2)NC(=O)CS3)cc1`?
CAL PDZ FP-1: -3; SR-BI DiI inh: -13; dFosB act: -4; CAL PDZ FP-2: 0; SR-BI uptake up: 13

What do the screens show for `CCCCCCn1nc(C(=O)N(CCCC)c2c(N)n(CCC)c(=O)[nH]c2=O)c2ccccc2c1=O`?
CAL PDZ FP-1: 2; SR-BI DiI inh: 40; dFosB act: -8; CAL PDZ FP-2: 47*; SR-BI uptake up: -40

Results for O=C(COC(=O)c1cn(-c2ccccc2)nc1-c1ccccc1)Nc1ncc(Cl)cc1Cl ?
CAL PDZ FP-1: 0; SR-BI DiI inh: 29; dFosB act: -6; CAL PDZ FP-2: 77*; SR-BI uptake up: -29

How did COc1ccccc1Cn1c(/C=C/c2ccccc2)nc2ccccc21 do in these assays?
CAL PDZ FP-1: 0; SR-BI DiI inh: 19; dFosB act: -1; CAL PDZ FP-2: -5; SR-BI uptake up: -19

Results for Clc1ccc2c(N/N=C/c3ccc(Br)cc3)ccnc2c1 ?
CAL PDZ FP-1: -1; SR-BI DiI inh: 13; dFosB act: 34*; CAL PDZ FP-2: -2; SR-BI uptake up: -13

Assay outcomes as filed in PubChem BioAssay.
